The target in data set [1] is Mitogen-activated protein kinase 1 (Homo sapiens, UniProt P28482). The experiment in a line: Inhibition of ERK2 in human HEK293 cells after 1 hr by competition binding assay. Type of data set: cell-based. The gist of the method:
(§1)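 KINOMEscan competition binding. Binding reactions ran at rt for 1 h. Unbound kinase was captured on an immobilized affinity ligand and quantified by qPCR. Each kinase was tested individually.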

Data set [2] deals with Mus musculus. As to the kind of experiment: Toxicity in athymic nude mouse xenografted with human COLO205 cells at 100 mg/kg, po bid for 14 days measured upto 1 week post dosing. The format is organism-based, COLO 205. On the set-up: dose 100 mg/kg, route oral. Conditions: in vivo. In a few lines: (§2)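 Athymic nude mice (20–25 g) were inoculated subcutaneously in the flank with 1×10^6 Colo-205 cells. At 150–200 mm3 they were randomized (n = 10/group) to oral vehicle (22% HPβCD) or 10, 30 or 100 mg/kg BID for 14 days. Calipers were used three times weekly. Body weight and behavior were monitored, with 7–10 days of follow-up after dosing. Partial regression meant volume falling in ≥3 successive measurements, ending below baseline but still palpable.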

Data set [3] deals with COLO 205. As to the kind of experiment: Antitumor activity against human COLO205 cells xenografted in athymic nude mouse at 100 mg/kg, po bid for 14 days. The format is functional, organism-based. On the set-up: dose 100 mg/kg. In a few lines: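 Athymic nude mice carried subcutaneous flank Colo-205 xenografts (1 × 10^6 cells), randomized at 150−200 mm3 (n = 10/group). Oral dosing BID for 14 days in 22% HPβCD against vehicle controls. Caliper volumes W2(L/2) taken three times weekly. Partial regression: volume fell in ≥3 successive measurements to below the starting volume while the tumor stayed palpable.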
Background: Xenograft models place foreign cells or tissue in a host animal.

The target of data set [4] is Hepatocyte growth factor receptor (Homo sapiens, UniProt P08581). The experiment in a line: Inhibition of cMET in human HEK293 cells after 1 hr by competition binding assay. The format is cell-based. In a few lines:
as §1

Data set [5] can be described thus: AUC (infinity) in athymic nude mouse at 100 mg/kg, po. Type of data set: ADME, organism-based. On the set-up: time infinity, dose 100 mg/kg, route oral. Conditions: plasma. In a few lines:
(§3)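 Single-dose PK. Rats: male Sprague−Dawley, jugular-catheterized, 1 mg/kg iv in 3:1 PEG400/water (n = 2) and 10 mg/kg po in Pharmatek #6 (n = 3). Female athymic nude mice: 100 mg/kg po in Pharmatek #6 (n = 3). Beagle dogs and male cynomolgus monkeys (n = 3): crossover, 1 mg/kg iv and 10 mg/kg po in 22% HPβCD, overnight fast. Plasma LC-MS/MS to 24 h; noncompartmental parameters, mean ± SD.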

Data set [6] is described as follows: Cmax in Sprague-Dawley rat at 10 mg/kg, po. Type of data set: ADME, organism-based. On the set-up: dose 10 mg/kg, route oral. The settings on record: in vivo. The gist of the method:
as §3

Another data set has as its system DU-145. As to the kind of experiment: Cytotoxicity against human DU145 cells expressing wild type BRAF after 72 hrs by cell titer blue assay. Type of data set: functional, cell-based. The settings on record: DU-145, 72 h. In a few lines:
(§4)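 Cells were grown in ATCC-recommended media and kept overnight in 0.5% serum. They were then exposed to compound for 72 h, and Cell Titer Blue was added for 3 h. EC50 came from fluorometric concentration−response curves, run in duplicate and repeated at least once.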
A general note: Alamar Blue is a resazurin reagent that responds to reducing activity.

Data set [7] has as its target ALK tyrosine kinase receptor (Homo sapiens, UniProt Q9UM73). As to the kind of experiment: Inhibition of ALK in human HEK293 cells after 1 hr by competition binding assay. Type of data set: cell-based. The gist of the method: (§5)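 Unbound kinase was captured on immobilized affinity ligand and quantified by qPCR. Kd came from eleven serial 3-fold dilutions, as the mean of duplicates.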

For data set [8], the target named is Tyrosine-protein kinase JAK3 (Homo sapiens, UniProt P52333). The experiment in a line: Inhibition of JAK3 in human HEK293 cells after 1 hr by competition binding assay. The format is cell-based. In a few lines: as §5
Tyrosine-protein kinase JAK3, sequence (P52333 whole entry): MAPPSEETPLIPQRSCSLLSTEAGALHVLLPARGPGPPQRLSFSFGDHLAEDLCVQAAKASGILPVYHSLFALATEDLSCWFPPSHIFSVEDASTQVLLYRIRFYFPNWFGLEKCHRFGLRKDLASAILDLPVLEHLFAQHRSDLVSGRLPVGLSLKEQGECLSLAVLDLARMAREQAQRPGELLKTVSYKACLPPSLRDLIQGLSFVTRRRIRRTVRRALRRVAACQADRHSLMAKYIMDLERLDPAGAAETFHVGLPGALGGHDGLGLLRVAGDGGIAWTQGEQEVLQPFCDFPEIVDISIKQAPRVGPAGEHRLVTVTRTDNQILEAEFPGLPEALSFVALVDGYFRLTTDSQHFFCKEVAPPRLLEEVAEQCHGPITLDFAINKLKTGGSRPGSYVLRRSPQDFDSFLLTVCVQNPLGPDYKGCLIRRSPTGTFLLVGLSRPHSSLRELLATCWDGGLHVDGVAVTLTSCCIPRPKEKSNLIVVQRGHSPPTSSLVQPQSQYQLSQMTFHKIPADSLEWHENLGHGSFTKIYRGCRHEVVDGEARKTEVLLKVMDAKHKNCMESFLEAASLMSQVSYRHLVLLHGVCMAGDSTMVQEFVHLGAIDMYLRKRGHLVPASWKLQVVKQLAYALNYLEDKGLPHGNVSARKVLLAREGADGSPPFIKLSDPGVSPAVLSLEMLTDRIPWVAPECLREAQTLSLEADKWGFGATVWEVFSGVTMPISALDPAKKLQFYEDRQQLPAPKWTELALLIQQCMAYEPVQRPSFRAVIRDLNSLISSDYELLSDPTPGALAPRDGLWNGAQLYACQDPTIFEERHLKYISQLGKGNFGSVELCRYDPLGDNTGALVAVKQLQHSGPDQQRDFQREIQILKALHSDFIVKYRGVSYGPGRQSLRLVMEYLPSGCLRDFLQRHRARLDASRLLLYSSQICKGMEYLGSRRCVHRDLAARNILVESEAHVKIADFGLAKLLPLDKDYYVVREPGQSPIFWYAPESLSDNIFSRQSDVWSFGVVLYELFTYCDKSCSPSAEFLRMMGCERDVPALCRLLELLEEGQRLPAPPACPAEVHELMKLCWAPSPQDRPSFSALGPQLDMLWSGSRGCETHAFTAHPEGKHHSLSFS
A short description of data set [9]: Half life in mouse liver microsomes. Type of data set: ADME, Microsome. The gist of the method: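 Pooled liver microsomes (0.5 mg/mL) in 0.1 M phosphate pH 7.4 with 6.5 mM MgCl2 and compound at 1 μM (0.2% DMSO). NADPH (1 mM) started the reaction at 37 °C, with minus-NADPH and testosterone controls. Aliquots taken at 0, 5, 15, 30 and 60 min were quenched in acetonitrile; duplicates.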
On the technique in general: Microsomes from liver hold many membrane-bound enzymes, among them those of drug oxidation.

Data set [10] in a line: Tmax in beagle dog at 10 mg/kg, po. The format is ADME, organism-based, Canis lupus familiaris. On the set-up: dose 10 mg/kg, route oral. Conditions: in vivo. The gist of the method: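 Male non-naive cynomolgus monkeys (2.6–3.4 kg) and beagle dogs (10.3–11.9 kg), n = 3 each, were dosed in a crossover design with a ≥7-day washout. Doses were 10 mg/kg by nasogastric gavage and 1 mg/kg as a saphenous iv bolus, both free base in 22% HPβCD. Animals were fasted overnight until about 4 h post dose. Femoral plasma was sampled from predose to 24 h and analyzed by LC-MS/MS. Parameters came from noncompartmental analysis; mean ± SD reported.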

In data set [11] the target is Tyrosine-protein kinase ABL1 (Homo sapiens, UniProt P00519). The experiment in a line: Inhibition of Abl1 in human HEK293 cells after 1 hr by competition binding assay. The format is cell-based. The gist of the method: as §1
Tyrosine-protein kinase ABL1, sequence (P00519 whole entry): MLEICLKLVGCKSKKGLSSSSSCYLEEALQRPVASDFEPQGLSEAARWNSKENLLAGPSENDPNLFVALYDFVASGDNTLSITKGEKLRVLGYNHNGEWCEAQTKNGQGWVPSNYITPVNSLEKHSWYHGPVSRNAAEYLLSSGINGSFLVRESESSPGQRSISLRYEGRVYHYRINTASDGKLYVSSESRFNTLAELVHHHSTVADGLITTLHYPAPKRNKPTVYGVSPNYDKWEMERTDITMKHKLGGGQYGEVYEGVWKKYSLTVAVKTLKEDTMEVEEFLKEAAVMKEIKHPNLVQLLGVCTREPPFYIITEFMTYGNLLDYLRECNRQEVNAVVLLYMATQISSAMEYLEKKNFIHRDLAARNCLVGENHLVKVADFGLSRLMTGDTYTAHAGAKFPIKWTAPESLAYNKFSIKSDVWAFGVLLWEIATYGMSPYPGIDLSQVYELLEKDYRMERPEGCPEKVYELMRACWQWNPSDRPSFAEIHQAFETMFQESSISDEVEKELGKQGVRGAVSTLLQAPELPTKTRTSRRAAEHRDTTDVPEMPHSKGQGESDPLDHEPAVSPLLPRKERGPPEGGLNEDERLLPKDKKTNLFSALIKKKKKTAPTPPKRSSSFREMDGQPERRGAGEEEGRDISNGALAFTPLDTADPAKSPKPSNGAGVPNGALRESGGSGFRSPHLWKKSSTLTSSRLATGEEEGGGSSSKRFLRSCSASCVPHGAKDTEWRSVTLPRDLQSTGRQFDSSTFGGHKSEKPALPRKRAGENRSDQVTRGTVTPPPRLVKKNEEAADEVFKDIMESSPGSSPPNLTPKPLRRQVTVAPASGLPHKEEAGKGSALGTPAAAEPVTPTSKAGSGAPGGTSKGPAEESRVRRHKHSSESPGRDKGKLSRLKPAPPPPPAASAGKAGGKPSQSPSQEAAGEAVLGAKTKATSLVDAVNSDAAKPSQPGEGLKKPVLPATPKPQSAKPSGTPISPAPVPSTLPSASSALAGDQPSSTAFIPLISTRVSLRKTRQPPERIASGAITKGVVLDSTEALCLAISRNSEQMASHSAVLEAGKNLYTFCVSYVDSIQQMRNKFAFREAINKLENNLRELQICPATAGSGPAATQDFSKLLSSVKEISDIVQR
Data set [12] has as its system Mus musculus. As to the kind of experiment: Toxicity in athymic nude mouse xenografted with human COLO205 cells at 30 mg/kg, po bid for 14 days measured upto 1 week post dosing. Type of data set: organism-based, COLO 205. On the set-up: dose 30 mg/kg, route oral. The settings on record: in vivo. In a few lines:
as §2

The subject of a further data set is PC-3. The experiment in a line: Cytotoxicity against human PC3 cells expressing wild type BRAF after 72 hrs by cell titer blue assay. Type of data set: functional, cell-based. Conditions: PC-3, 72 h. In a few lines: as §4
Another data set has as its system LNCaP. The experiment in a line: Cytotoxicity against human LNCAP cells expressing wild type BRAF after 72 hrs by cell titer blue assay. Type of data set: functional, cell-based. The gist of the method:
as §4

Data set [13] addresses Serine/threonine-protein kinase PLK1 (Homo sapiens, UniProt P53350). As to the kind of experiment: Inhibition of PLK1 in human HEK293 cells after 1 hr by competition binding assay. Type of data set: cell-based. In a few lines: as §1
Data set [14] deals with Mus musculus. As to the kind of experiment: Inhibition of BRAF V600E mutant-mediated MEK phosphorylation in human COLO205 cells xenografted in athymic nude mouse at 30 mg/kg, po after 6 hrs. The format is functional. The settings on record: COLO 205, 6 h. In a few lines:
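Mice bearing Colo-205 xenografts got one oral dose in 22% HPβCD; vehicle controls were run. Tumors were collected at time points over 24 h and lysed. pMEK and total MEK in the lysates were measured by immunoblotting and ELISA, and pMEK was normalized to total MEK.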

In a further data set the test system is HT-144. The experiment in a line: Cytotoxicity against human HT144 cells expressing BRAF V600E mutant after 72 hrs by cell titer blue assay. Type of data set: functional, cell-based. The settings on record: HT-144, 72 h. The gist of the method: as §4
Data set [15] in a line: Volume of distribution in Sprague-Dawley rat at 1 mg/kg, iv and 10 mg/kg, po. Conditions: in vivo. Type of data set: ADME, organism-based. In a few lines:
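Male Sprague-Dawley rats (250–350 g, jugular-catheterized) received a single dose either iv at 1 mg/kg in 3:1 PEG400/water (n = 2) or po at 10 mg/kg in Pharmatek #6 (n = 3). Plasma was sampled at 5 min (iv only), 15 and 30 min, and 1, 2, 4, 6 and 24 h. Samples were analyzed by LC-MS/MS after acetonitrile precipitation. Parameters came from noncompartmental linear-trapezoidal analysis of individual animals.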

The target of data set [16] is Dual specificity mitogen-activated protein kinase kinase 1 (Homo sapiens, UniProt Q02750). As to the kind of experiment: Inhibition of MEK1 in human HEK293 cells after 1 hr by competition binding assay. Type of data set: cell-based. The gist of the method: as §1
Dual specificity mitogen-activated protein kinase kinase 1, sequence (Q02750 whole entry): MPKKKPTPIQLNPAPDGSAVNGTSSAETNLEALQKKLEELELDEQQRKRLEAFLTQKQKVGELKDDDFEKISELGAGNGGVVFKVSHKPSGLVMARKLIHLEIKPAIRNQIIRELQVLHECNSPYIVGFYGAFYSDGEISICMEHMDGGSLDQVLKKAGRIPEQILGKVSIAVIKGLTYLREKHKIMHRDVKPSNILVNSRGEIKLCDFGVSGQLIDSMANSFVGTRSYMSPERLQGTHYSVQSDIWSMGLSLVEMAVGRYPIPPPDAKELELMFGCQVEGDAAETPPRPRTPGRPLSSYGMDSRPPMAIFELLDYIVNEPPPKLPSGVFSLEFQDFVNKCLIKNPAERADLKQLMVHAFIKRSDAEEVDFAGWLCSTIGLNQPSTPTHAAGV
Data set [17] is described as follows: AUC (infinity) in Sprague-Dawley rat at 10 mg/kg, po. Type of data set: ADME, organism-based. On the set-up: time infinity, dose 10 mg/kg, route oral. The settings on record: plasma. The gist of the method:
as §3

Data set [18] has as its system COLO 205. The experiment in a line: Cytotoxicity against human COLO205 cells expressing BRAF V600E mutant after 72 hrs by cell titer blue assay. Type of data set: functional, cell-based. Conditions: COLO 205, 72 h. The gist of the method:
as §4

Another data set deals with COLO-679. The experiment in a line: Cytotoxicity against human COLO679 cells expressing BRAF V600E mutant after 72 hrs by cell titer blue assay. The format is functional, cell-based. The settings on record: COLO-679, 72 h. In a few lines:
as §4

Data set [19] addresses Tyrosine-protein kinase JAK1 (Homo sapiens, UniProt P23458). The experiment in a line: Inhibition of JAK1 in human HEK293 cells after 1 hr by competition binding assay. The format is cell-based. In a few lines: as §1

SMILES strings stand for the structures. The source made the active and inactive calls.

Serine/threonine-protein kinase PLK1, sequence (P53350 whole entry): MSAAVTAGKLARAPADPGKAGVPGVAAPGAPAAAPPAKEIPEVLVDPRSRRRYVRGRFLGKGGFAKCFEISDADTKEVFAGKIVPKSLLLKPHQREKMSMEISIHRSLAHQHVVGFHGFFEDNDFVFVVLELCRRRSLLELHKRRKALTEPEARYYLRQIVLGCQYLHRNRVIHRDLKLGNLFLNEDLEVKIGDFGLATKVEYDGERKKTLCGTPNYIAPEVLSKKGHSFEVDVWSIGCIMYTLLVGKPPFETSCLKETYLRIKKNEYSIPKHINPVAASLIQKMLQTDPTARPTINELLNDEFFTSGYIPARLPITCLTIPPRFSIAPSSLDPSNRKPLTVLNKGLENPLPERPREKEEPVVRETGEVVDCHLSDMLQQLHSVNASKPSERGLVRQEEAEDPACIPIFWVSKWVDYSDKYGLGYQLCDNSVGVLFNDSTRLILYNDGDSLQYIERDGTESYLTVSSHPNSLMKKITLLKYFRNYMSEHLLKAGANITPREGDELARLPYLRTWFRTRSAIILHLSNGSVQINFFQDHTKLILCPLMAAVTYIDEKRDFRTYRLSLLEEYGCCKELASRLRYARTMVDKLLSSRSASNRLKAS
Tyrosine-protein kinase JAK1, sequence (P23458 whole entry): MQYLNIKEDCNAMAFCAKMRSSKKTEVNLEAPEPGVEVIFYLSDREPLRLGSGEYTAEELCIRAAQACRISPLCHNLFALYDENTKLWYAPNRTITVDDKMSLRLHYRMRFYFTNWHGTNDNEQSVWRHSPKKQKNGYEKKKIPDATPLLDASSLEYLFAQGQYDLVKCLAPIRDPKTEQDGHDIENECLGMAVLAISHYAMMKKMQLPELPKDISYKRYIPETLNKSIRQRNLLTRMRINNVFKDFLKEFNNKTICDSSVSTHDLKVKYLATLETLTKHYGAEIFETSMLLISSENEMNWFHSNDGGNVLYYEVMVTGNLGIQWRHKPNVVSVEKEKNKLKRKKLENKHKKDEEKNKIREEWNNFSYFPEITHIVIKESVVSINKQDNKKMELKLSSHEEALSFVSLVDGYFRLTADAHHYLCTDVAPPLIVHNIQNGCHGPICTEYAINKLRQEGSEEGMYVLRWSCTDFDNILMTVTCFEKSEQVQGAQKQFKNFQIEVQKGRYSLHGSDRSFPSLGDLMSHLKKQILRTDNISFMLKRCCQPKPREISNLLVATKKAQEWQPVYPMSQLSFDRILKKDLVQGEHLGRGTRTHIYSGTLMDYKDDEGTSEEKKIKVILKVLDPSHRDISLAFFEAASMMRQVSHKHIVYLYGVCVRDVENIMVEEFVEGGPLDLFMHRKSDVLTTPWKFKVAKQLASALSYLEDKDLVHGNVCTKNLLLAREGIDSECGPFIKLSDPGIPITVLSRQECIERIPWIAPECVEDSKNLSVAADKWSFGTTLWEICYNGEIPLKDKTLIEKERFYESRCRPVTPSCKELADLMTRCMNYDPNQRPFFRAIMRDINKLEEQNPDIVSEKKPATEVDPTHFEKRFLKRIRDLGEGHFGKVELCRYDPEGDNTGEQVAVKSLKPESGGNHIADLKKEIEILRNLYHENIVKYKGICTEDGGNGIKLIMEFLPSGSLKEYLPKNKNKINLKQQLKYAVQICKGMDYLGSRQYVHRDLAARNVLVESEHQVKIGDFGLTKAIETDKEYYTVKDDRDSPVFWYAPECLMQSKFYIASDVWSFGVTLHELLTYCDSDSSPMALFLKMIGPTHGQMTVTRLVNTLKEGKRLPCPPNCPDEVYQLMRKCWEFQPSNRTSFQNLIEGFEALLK
Mitogen-activated protein kinase 1, sequence (P28482 whole entry): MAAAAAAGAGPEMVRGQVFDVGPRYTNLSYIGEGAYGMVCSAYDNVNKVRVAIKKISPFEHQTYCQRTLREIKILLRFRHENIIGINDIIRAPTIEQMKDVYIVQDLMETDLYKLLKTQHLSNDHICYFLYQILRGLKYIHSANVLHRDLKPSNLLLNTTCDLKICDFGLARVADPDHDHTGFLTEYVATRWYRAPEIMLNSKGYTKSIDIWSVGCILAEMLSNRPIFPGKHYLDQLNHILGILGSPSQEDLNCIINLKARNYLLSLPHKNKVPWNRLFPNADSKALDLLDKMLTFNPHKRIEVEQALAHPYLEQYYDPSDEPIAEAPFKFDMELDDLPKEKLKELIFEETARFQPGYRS

As usually defined, the Kd is a measure of binding affinity in units of concentration. Lower therefore signals higher affinity. In general, AUC(0-inf) refers to total exposure, with the tail of the curve extrapolated. Low readings indicate less exposure, high ones more exposure. The term Cmax denotes the maximum level reached in the sampled fluid or tissue. What is called EC50 is the concentration that produces a half-maximal response. A higher EC50 goes with a need for much substance. What is called half-life is the time needed for the level to fall by half in the phase considered. Higher therefore signals slow loss. Usually Tmax stands for the time at which the peak concentration occurs. Usually inhibition in vivo stands for the drop in the measured response relative to a control, in per cent. As for `COc1cc2ncnc(Oc3cccc(NC(=O)Nc4cc(C(C)(C)C(F)(F)F)on4)c3)c2cc1OC` [CEP-32496], the dissociation constant Kd is more than 10000 nM in [1]; 513 nM in data set [4]; more than 10000 nM in data set [7]; more than 10000 nM in data set [8]; 3 nM in data set [11]; more than 10000 nM in data set [13]. Besides, the Kd in [16] was 7100 nM; in data set [19] it was more than 10000 nM. In addition, the Activity entry in the data set with Mus musculus [2] and in the data set on Mus musculus [12] was “Non-toxic” in each case. Also, the result in the data set on COLO 205 [3] was Active. Also, the area under the curve AUC(0-inf) was 394 µM·h in data set [5] and 74.4 µM·h in data set [17]. Further, in data set [6], the maximum concentration (Cmax) stood at 6.5 µM. Also, the EC50 in the data set on DU-145 was found to be 2910 nM; with PC-3, 6260 nM; in the data set on LNCaP it was 6630 nM; in the data set on HT-144 it was 228 nM; in the data set with COLO 205 [18], 36 nM; in the data set on COLO-679, 211 nM. This compound displayed a half-life in data set [9] of more than 1 h. The Tmax in [10] was determined as 2 h. The compound also had an inhibition in vivo at 30 mg/kg in the data set on Mus musculus [14] of 75%. The same compound registered a Vd in [15] of 1.6 L/kg.

The values above are taken from ChEMBL document CHEMBL2029242 (J Med Chem, 2012).
